Source: ChEMBL document CHEMBL4043093, “2-Oxo-3, 4-dihydropyrimido[4, 5-d]pyrimidinyl derivatives as new irreversible pan fibroblast growth factor receptor (FGFR) inhibitors” (Eur J Med Chem, 2017)

Experiments:
[1] = biological target: Serine/threonine-protein kinase SIK3 (Homo sapiens) (UniProt Q9Y2K2); experiment: Inhibition of wild-type human partial length QSK (A90 to L395 residues) expressed in HEK293 cells assessed as residual activity at 1000 nM after 30 mins by Kinomescan method relative to control; assay type: cell-based
[2] = biological target: Serine/threonine-protein kinase D3 (Homo sapiens) (UniProt O94806); experiment: Inhibition of wild-type human partial length PRKD3 (S543 to E863 residues) expressed in Escherichia coli BL21 assessed as residual activity at 1000 nM after 30 mins by Kinomescan method relative to control
[3] = test system: Tyrosine-protein kinase ABL1 (Homo sapiens), P00519 [F317I]; experiment: Inhibition of human non-phosphorylated ABL1 F317I mutant (S229 to K512 residues) expressed in HEK293 cells assessed as residual activity at 1000 nM after 30 mins by Kinomescan method relative to control; assay type: cell-based
Outline: (§1)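 KINOMEscan binding panel of 456 kinases, with the test compound at a single concentration of 1 µM. Read-out is Percent Control.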

[4] = biological target: Ephrin type-B receptor 6 (Homo sapiens) (UniProt O15197); experiment: Inhibition of wild-type human partial length EPHB6 (Q634 to P948 residues) expressed in HEK293 cells assessed as residual activity at 1000 nM after 30 mins by Kinomescan method relative to control; assay type: cell-based
[5] = biological target: Myosin light chain kinase (Homo sapiens) (UniProt Q32MK0); experiment: Inhibition of wild-type human partial length MLCK (D488 to K800 residues) expressed in Escherichia coli BL21 assessed as residual activity at 1000 nM after 30 mins by Kinomescan method relative to control
[6] = biological target: Mitogen-activated protein kinase kinase kinase 9 (Homo sapiens) (UniProt P80192); experiment: Inhibition of wild-type human partial length MLK1 (V88 to W426 residues) expressed in Escherichia coli BL21 assessed as residual activity at 1000 nM after 30 mins by Kinomescan method relative to control
[7] = test system: Receptor-type tyrosine-protein kinase FLT3 (Homo sapiens), P36888 [D835V]; experiment: Inhibition of human partial length FLT3 D835V mutant (V592 to Y969 residues) expressed in Escherichia coli BL21 assessed as residual activity at 1000 nM after 30 mins by Kinomescan method relative to control; outline: as §1
[8] = biological target: Serine/threonine-protein kinase N1 (Homo sapiens) (UniProt Q16512); experiment: Inhibition of wild-type human partial length PKN1 (E598 to C948 residues) expressed in Escherichia coli BL21 assessed as residual activity at 1000 nM after 30 mins by Kinomescan method relative to control
[9] = biological target: Tyrosine-protein kinase ABL1 (Homo sapiens) (UniProt P00519); experiment: Inhibition of wild-type human phosphorylated ABL1 (S229 to K512 residues) expressed in HEK293 cells assessed as residual activity at 1000 nM after 30 mins by Kinomescan method relative to control; assay type: cell-based
[10] = biological target: Fibroblast growth factor receptor 4 (Homo sapiens, UniProt P22455); experiment: Inhibition of wild-type human partial length FGFR4 (G402 to E713 residues) expressed in Escherichia coli BL21 assessed as residual activity at 1000 nM after 30 mins by Kinomescan method relative to control
[11] = test system: Epidermal growth factor receptor (Homo sapiens), P00533 [L858R,T790M]; experiment: Inhibition of human partial length EGFR L858R/T790M double mutant (R669 to V1011 residues) expressed in HEK293 cells assessed as residual activity at 1000 nM after 30 mins by Kinomescan method relative to control; assay type: cell-based; outline: as §1
[12] = biological target: Ribosomal protein S6 kinase alpha-1 (Homo sapiens) (UniProt Q15418); experiment: Inhibition of wild-type human partial length N-terminal RSK1 Kinase domain 1 (M1 to E388 residues) expressed in Escherichia coli BL21 assessed as residual activity at 1000 nM after 30 mins by Kinomescan method relative to control
[13] = biological target: Phosphatidylinositol 3-kinase catalytic subunit type 3 (Homo sapiens) (UniProt Q8NEB9); experiment: Inhibition of wild-type human partial length VPS34 (S282 to H879 residues) expressed in HEK293 cells assessed as residual activity at 1000 nM after 30 mins by Kinomescan method relative to control; assay type: cell-based
[14] = biological target: Homeodomain-interacting protein kinase 4 (Homo sapiens) (UniProt Q8NE63); experiment: Inhibition of wild-type human partial length HIPK4 (M1 to V384 residues) expressed in Escherichia coli BL21 assessed as residual activity at 1000 nM after 30 mins by Kinomescan method relative to control
[15] = biological target: Death-associated protein kinase 2 (Homo sapiens) (UniProt Q9UIK4); experiment: Inhibition of wild-type human full length DAPK2 (M1 to S370 residues) expressed in Escherichia coli BL21 assessed as residual activity at 1000 nM after 30 mins by Kinomescan method relative to control
Outline: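 Single-concentration screen at 1 µM across a 456-kinase KINOMEscan panel. The read-out is Percent Control for each kinase.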

[16] = biological target: Serine/threonine-protein kinase ULK2 (Homo sapiens) (UniProt Q8IYT8); experiment: Inhibition of wild-type human partial length ULK2 (M1 to S301 residues) expressed in HEK293 cells assessed as residual activity at 1000 nM after 30 mins by Kinomescan method relative to control; assay type: cell-based
[17] = biological target: Ribosomal protein S6 kinase alpha-2 (Homo sapiens) (UniProt Q15349); experiment: Inhibition of wild-type human partial length N-terminal RSK2 kinase domain 1 (M1 to D394 residues) expressed in HEK293 cells assessed as residual activity at 1000 nM after 30 mins by Kinomescan method relative to control; assay type: cell-based
Plasmodium falciparum = experiment: Inhibition of wild-type Plasmodium falciparum full length CDPK1 (M1 to S524 residues) expressed in HEK293 cells assessed as residual activity at 1000 nM after 30 mins by Kinomescan method relative to control; assay type: cell-based
Outline: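 Single-point screen at a fixed 1 µM, run within a 456-kinase DiscoveRx KINOMEscan panel. Each kinase's read-out is Percent Control, i.e. signal relative to a control without compound. Hits were scored by a Percent Control < 35 cut-off, and an S(35) selectivity score was calculated across the non-mutant kinases.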

[18] = biological target: Serine/threonine-protein kinase TAO2 (Homo sapiens) (UniProt Q9UL54); experiment: Inhibition of wild-type human partial length TAOK2 (M1 to A320 residues) expressed in HEK293 cells assessed as residual activity at 1000 nM after 30 mins by Kinomescan method relative to control; assay type: cell-based
[19] = test system: Mast/stem cell growth factor receptor Kit (Homo sapiens), P10721 [A829P]; experiment: Inhibition of human partial length KIT A829P mutant (I571 to D952 residues) expressed in HEK293 cells assessed as residual activity at 1000 nM after 30 mins by Kinomescan method relative to control; assay type: cell-based; outline: as §1
[20] = biological target: BMP-2-inducible protein kinase (Homo sapiens) (UniProt Q9NSY1); experiment: Inhibition of wild-type human partial length BIKE (S34 to N329 residues) expressed in Escherichia coli BL21 assessed as residual activity at 1000 nM after 30 mins by Kinomescan method relative to control

Sequence of Serine/threonine-protein kinase N1 (Homo sapiens) (Q16512 2-942 limits assumed): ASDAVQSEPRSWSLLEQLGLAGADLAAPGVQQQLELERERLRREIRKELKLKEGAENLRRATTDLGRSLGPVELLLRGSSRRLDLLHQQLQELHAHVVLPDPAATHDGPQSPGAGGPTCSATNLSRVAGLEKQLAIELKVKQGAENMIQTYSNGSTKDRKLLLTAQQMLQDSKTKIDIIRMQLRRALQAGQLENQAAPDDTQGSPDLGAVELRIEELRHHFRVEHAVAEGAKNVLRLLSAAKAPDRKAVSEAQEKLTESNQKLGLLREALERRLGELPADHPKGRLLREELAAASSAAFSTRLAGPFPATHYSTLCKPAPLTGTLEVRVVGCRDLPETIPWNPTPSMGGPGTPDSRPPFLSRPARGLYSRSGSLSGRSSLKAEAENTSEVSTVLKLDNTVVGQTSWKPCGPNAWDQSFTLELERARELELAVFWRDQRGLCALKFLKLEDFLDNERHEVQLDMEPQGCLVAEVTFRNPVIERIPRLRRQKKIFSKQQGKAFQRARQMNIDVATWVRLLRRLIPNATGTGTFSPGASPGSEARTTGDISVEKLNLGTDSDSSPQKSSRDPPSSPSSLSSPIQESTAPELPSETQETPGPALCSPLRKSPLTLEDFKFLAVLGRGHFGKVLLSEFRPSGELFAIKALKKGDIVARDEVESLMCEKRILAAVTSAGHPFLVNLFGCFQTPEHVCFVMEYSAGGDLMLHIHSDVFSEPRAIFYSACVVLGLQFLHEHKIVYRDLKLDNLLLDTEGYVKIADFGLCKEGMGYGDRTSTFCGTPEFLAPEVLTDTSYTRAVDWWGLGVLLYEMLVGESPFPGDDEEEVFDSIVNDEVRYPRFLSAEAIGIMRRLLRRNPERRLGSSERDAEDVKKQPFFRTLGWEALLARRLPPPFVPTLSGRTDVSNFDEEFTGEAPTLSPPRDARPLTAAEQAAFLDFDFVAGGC
Sequence of Serine/threonine-protein kinase TAO2 (Homo sapiens) (Q9UL54 whole entry, the tested form may be a part): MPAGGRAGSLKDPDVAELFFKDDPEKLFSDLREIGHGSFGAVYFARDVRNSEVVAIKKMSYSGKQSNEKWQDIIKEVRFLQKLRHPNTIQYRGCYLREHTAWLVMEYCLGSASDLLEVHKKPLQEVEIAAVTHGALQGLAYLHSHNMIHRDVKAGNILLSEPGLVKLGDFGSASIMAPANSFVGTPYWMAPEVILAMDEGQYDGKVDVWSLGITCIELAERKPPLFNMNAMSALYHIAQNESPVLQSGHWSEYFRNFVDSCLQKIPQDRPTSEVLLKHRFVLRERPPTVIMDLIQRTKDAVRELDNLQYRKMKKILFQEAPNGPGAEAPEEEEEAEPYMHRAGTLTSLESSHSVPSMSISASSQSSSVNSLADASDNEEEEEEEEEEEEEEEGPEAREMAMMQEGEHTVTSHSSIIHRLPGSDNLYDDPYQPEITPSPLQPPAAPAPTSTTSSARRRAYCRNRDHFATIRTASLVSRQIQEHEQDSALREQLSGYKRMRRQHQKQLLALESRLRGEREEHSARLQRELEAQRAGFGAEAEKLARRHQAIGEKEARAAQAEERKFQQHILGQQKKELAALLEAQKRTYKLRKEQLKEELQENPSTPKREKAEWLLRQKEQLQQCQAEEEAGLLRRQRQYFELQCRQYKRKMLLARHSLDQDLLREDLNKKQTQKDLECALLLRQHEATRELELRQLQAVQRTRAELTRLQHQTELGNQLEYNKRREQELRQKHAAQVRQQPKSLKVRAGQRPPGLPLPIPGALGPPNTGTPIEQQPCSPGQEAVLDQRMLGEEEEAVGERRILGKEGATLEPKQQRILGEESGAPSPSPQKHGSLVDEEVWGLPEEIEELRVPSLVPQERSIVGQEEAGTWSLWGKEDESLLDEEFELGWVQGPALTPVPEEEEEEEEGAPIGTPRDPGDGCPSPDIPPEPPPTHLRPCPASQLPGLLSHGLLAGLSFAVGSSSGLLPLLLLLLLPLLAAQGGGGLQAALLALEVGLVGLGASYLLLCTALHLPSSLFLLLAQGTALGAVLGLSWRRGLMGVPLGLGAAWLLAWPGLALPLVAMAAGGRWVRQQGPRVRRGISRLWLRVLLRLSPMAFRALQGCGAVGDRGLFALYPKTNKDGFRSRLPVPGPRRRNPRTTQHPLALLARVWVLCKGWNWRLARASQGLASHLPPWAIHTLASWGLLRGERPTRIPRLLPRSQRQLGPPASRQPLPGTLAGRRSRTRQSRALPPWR
Sequence of Serine/threonine-protein kinase D3 (Homo sapiens) (O94806 whole entry, the tested form may be a part): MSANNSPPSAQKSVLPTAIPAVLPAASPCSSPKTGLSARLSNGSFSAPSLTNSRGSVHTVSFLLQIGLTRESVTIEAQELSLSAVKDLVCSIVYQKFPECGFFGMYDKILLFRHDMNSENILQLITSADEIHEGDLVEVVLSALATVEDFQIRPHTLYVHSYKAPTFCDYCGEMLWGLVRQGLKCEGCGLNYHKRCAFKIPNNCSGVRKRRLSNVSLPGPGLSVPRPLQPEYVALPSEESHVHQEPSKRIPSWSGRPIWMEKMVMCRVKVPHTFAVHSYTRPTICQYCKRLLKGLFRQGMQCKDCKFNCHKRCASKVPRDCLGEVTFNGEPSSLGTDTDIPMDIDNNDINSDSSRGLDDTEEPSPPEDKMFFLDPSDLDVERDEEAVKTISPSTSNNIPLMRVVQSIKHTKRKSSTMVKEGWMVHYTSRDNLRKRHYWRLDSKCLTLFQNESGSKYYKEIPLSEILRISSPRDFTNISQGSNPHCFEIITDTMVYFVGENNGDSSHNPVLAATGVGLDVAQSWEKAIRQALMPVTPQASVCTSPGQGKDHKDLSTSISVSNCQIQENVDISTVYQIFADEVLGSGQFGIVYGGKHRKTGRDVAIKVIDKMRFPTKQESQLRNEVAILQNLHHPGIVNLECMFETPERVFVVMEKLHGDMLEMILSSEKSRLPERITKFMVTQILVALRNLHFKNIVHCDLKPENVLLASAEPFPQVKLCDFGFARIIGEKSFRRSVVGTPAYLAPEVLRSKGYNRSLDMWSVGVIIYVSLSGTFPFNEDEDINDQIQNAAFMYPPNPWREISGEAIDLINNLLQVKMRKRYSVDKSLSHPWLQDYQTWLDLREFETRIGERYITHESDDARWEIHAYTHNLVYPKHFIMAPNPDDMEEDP
Sequence of Myosin light chain kinase (Homo sapiens) (Q32MK0 whole entry, the tested form may be a part): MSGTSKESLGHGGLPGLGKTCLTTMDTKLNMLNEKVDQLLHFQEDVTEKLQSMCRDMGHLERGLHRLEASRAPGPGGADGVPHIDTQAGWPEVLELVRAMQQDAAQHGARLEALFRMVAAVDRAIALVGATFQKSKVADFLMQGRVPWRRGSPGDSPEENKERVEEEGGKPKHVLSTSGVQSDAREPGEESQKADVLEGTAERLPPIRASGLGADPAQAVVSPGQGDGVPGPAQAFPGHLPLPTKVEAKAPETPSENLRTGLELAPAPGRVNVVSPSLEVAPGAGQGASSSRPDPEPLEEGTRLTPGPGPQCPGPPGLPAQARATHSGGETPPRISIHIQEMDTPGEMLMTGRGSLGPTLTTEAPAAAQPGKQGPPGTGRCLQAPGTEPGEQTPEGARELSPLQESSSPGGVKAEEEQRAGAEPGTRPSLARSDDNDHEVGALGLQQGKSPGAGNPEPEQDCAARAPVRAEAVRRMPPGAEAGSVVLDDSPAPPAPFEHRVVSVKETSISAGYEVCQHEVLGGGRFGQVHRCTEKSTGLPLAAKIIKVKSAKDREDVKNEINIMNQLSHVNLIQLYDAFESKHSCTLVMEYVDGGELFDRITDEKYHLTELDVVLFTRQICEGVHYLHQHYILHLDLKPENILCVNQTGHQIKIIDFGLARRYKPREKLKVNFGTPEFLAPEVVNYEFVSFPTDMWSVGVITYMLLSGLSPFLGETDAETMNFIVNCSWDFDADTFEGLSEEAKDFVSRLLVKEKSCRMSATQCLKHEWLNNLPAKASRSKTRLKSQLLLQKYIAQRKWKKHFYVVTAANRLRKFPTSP
Sequence of Fibroblast growth factor receptor 4 (P22455 22-802 limits assumed): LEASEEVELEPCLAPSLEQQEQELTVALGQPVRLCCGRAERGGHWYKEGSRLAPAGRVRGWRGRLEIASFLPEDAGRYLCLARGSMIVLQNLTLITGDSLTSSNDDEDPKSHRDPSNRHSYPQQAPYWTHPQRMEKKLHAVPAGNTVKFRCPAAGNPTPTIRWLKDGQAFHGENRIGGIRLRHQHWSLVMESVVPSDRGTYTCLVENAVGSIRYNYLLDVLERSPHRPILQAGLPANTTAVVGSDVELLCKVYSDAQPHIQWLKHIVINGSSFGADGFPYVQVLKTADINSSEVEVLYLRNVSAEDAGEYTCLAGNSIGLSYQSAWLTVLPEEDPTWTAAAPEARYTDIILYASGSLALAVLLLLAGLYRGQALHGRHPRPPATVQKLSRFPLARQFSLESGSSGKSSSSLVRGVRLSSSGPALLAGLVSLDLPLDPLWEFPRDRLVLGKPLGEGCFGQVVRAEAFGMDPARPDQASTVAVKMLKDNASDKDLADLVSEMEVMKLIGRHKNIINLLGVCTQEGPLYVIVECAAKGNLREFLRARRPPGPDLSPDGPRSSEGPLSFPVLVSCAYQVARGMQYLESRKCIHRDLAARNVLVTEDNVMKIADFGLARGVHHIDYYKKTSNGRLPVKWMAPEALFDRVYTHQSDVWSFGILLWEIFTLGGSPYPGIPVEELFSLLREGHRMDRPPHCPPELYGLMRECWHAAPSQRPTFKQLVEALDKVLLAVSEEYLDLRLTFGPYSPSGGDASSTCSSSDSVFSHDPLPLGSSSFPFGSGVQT
Sequence of Death-associated protein kinase 2 (Homo sapiens) (Q9UIK4 whole entry, looked up, the tested form may be a part): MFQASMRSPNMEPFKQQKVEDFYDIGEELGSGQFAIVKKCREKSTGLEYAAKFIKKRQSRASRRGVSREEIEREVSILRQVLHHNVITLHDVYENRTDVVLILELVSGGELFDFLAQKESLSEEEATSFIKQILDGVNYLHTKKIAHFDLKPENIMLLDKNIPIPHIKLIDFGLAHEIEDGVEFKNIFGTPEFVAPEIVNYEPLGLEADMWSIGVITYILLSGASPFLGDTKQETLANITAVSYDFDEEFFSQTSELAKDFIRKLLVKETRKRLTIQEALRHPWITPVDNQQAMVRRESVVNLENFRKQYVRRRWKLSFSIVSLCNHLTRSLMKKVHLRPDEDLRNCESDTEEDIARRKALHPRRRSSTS

COc1cc(OC)c(Cl)c(N2Cc3cnc(Nc4ccc(F)cc4)nc3N(C3CCN(C(=O)/C=C/CN(C)C)CC3)C2=O)c1Cl gave an Activity [1] of 100%, an Activity [2] of 100% and an Activity [3] of 100%. The Activity [4] was 67%, the Activity [5] was 99% and the Activity [6] was 97%. The Activity [7] was 80%, the Activity [8] was 92% and the Activity [9] was 37%. It also gave an Activity [10] of 1%, an Activity [11] of 94% and an Activity [12] of 78%. It also gave an Activity [13] of 100%, an Activity [14] of 99% and an Activity [15] of 100%. The Activity [16] was 100%, the Activity [17] was 89% and the Activity (Plasmodium falciparum) was 100%. The Activity [18] was 6.2%, the Activity [19] was 30% and the Activity [20] was 100%.
